We go through 29 compounds from ChEMBL document CHEMBL1156821, “Transforming rhinacanthin analogues from potent anticancer agents into potent antimalarial agents” (J Med Chem, 2010).

The test system of data set [1] is Plasmodium falciparum. Nature of the data set: Antimalarial activity against multidrug-resistant Plasmodium falciparum K1 infected in erythrocytes after 48 hrs by [3H]hypoxanthine incorporation assay. It is filed as functional, organism-based. The method in brief:
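P. falciparum K1 (multidrug-resistant) was grown in RPMI 1640 with 20 mM HEPES, 32 mM NaHCO3, 10% […] human serum and 3% erythrocytes, at 37 C under 3% CO2. Early-ring cultures (1.5% erythrocytes, 1% parasitemia) were exposed to compound for 24 h at 0.1% final DMSO. [3H]hypoxanthine (0.5 μCi) was then added for a further 24 h, and incorporation was counted by scintillation. IC50 is the 50% growth reduction; values are the mean of six replicates; dihydroartemisinin was the reference.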

Data set [2] has as its system Vero. Nature of the data set: Cytotoxicity against African green monkey Vero cells by MTT assay. Conditions: Chlorocebus sabaeus. It is filed as cell-based. Background: Tetrazolium assays rely on reduction of a dye to a coloured formazan, in cell work by metabolically active cells.
Data set [3] relates to Plasmodium falciparum. The experiment in a line: Inhibition of Cytochrome b-c1 complex in Plasmodium falciparum 3D7 cell free extracts assessed as decyclobiquinol-linked cytochrome c reduction by spectrophotometry. The method in brief:
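Cell-free extract of P. falciparum 3D7 was made by 20 s sonication on ice and adjusted to 0.1 mg protein/mL by Bradford assay. Steady-state decylubiquinol/cytochrome c reductase activity was read at ε550-542nm at 21 C in 50 mM potassium phosphate pH 7.5 with 2 mM EDTA, 10 mM KCN and 30 μM equine cytochrome c. Reactions were started with 50 μM decylubiquinol, compound added without preincubation, DMSO ≤0.3%. IC50 came from four-parameter sigmoidal fits of three separate assays.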

A short description of data set [4]: Inhibition of Cytochrome b-c1 complex in yeast mitochondrial membrane assessed as decyclobiquinol-linked cytochrome c reduction by spectrophotometry. Format: cell membranes, Saccharomyces cerevisiae. The procedure, abridged: (§1)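 Steady-state decylubiquinol/cytochrome c reductase in yeast mitochondrial membranes (YPD-grown at 28 C) or male Wistar rat (125-170 g) liver microsomes. bc1 set to 5 nM; 50 mM K-phosphate pH 7.5, 2 mM EDTA, 10 mM KCN, 30 μM equine cytochrome c. Start: 50 μM decylubiquinol. ε550-542nm read at 21 C; no preincubation, DMSO ≤0.3%. IC50 from four-parameter sigmoidal fit, three separate assays.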

Data set [5] is described as follows: Inhibition of Cytochrome b-c1 complex in Wistar rat liver microsomes assessed as decyclobiquinol-linked cytochrome c reduction by spectrophotometry. Further details: species or system Microsome. The method in brief: as §1
For orientation: Liver microsomes are a subcellular fraction often used to study metabolism.

Data set [6] in a line: Inhibition of wild type Saccharomyces cerevisiae CK Cytochrome b-c1 complex by spectrophotometry. The procedure, abridged: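 Purified bc1 from wild-type yeast strain CKWT grown in YPGal was diluted to 8 nM. Inhibitor was added before starting with 50 μM decylubiquinol; 550 nm read at room temperature. IC50 taken from a concentration series.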
Data set [7] can be described thus: Therapeutic index, ratio of IC50 for African green monkey (Cercopithecus aethiops) Vero cells to IC50 for multidrug-resistant Plasmodium falciparum K1. Format: cell-based. Particulars: read-out: Ratio IC50.
Data set [8] deals with Saccharomyces cerevisiae. The experiment in a line: Inhibition of electron transfer from Q(o) site to iron cluster of Saccharomyces cerevisiae CK Cytochrome b-c1 complex assessed as DQH-induced reduction of cyt bc1 complex by redoxdifference spectra. The method in brief:
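Purified yeast bc1 at 2 μM in 50 mM K-phosphate with 0.05% UM; inhibitors added at final 5 μM (test) or 40 μM (stigmatellin, antimycin A). Redox difference spectra recorded as decylubiquinol-reduced bc1-inhibitor complex minus protein-inhibitor complex.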

Data set [9] relates to Saccharomyces cerevisiae. The experiment in a line: Inhibition of Saccharomyces cerevisiae CK Cytochrome b-c1 complex assessed as DQH-induced reduction of cyt bc1 complex by redoxdifference spectra.
[10] abbreviates: Plasmodium falciparum, K1, read-out: IC50.

SMILES strings stand for the structures. Activity calls are given as the source filed them. No cut-off for these calls is given here.

What is called IC50 is the concentration that gives 50% inhibition.

Consider `CCCCCCC(C)C(=O)OCC(C)(C)CC1=C(O)C(=O)c2ccccc2C1=O` (centres undefined), for which the 50% inhibitory concentration (IC50) turned out to be 110 nM in [1] (setting [10]) and 450 nM in data set [2].

Consider `CC(=O)OCCCC1=C(O)C(=O)c2ccccc2C1=O`, for which the IC50 entry in data set [1] is recorded as “Not Active”.

Turning to `CCCCC(=O)OCC(C)(C)CC1=C(O)C(=O)c2ccccc2C1=O`, the IC50 in data set [1] (setting [10]) worked out at 580 nM; in [2], 7840 nM.

`CCCCCCC(=O)OCC(C)(C)CC1=C(O)C(=O)c2ccccc2C1=O`: the IC50 turned out to be 810 nM in [1] (setting [10]) and 99300 nM in [2].

Consider `CC(C)CC(=O)OCC(C)(C)CC1=C(O)C(=O)c2ccccc2C1=O`, for which the values for the concentration for half-maximal inhibition (IC50) in data set [1] (setting [10]) and in [2] were 410 nM and 550 nM, respectively.

`CCCCCC(=O)OCC(C)(C)CC1=C(O)C(=O)c2ccccc2C1=O`: the IC50 in data set [1] (setting [10]) came to 1120 nM; in [2], 169000 nM.

With `CCCCCCCCCC(=O)OCC(C)(C)CC1=C(O)C(=O)c2ccccc2C1=O`, the half-inhibitory concentration (IC50) in data set [1] (setting [10]) came to 720 nM; in data set [2], 203000 nM.

With `CCCCCCCCCCCCCC(=O)OCC(C)(C)CC1=C(O)C(=O)c2ccccc2C1=O`, the half-maximal inhibitory concentration (IC50) is 32 nM in data set [1] (setting [10]); 58400 nM in data set [2]; 8 nM in [3]; 79.6 nM in data set [4]; 2500 nM in data set [5]; 770 nM in [6]. Also, the selectivity ratio in data set [7] is 1830. The outcome in [8] was Active.

For the compound `CCCCCC[C@H]1C(=O)O[C@H](C)[C@H](NC(=O)c2cccc(NC=O)c2O)C(=O)O[C@@H](C)[C@@H]1OC(=O)CC(C)C`, the outcome in [9] was Active.

With `CCCCCCCC(=O)OCCCC1=C(O)C(=O)c2ccccc2C1=O`, the half-inhibitory concentration (IC50) in data set [1] (setting [10]) turned out to be 5150 nM.

In the case of `CCC(C)C(=O)OCC(C)(C)CC1=C(O)C(=O)c2ccccc2C1=O` (centres undefined), the IC50 in [1] (setting [10]) was 220 nM; in data set [2], 870 nM.

Regarding `CCCCCCCCCCCC(=O)OCC(C)(C)CC1=C(O)C(=O)c2ccccc2C1=O`, the IC50 in data set [1] (setting [10]) is 900 nM; in data set [2], 249000 nM.

Turning to `CCCCCCCC(=O)OCC1(CC2=C(O)C(=O)c3ccccc3C2=O)CCCCC1`, the IC50 in data set [1] (setting [10]) was found to be 2630 nM.

As to `CCCC(C)C(=O)OCC(C)(C)CC1=C(O)C(=O)c2ccccc2C1=O` (centres undefined), the IC50 in [1] (setting [10]) and in [2] was 120 nM throughout.

Regarding `CCC(=O)OCC(C)(C)CC1=C(O)C(=O)c2ccccc2C1=O`, the IC50 in data set [1] (setting [10]) was found to be 4100 nM; in data set [2] it was 60100 nM.

Turning to `CC(=O)OCC(C)(C)CC1=C(O)C(=O)c2ccccc2C1=O`, the half-inhibitory concentration (IC50) in data set [1] (setting [10]) worked out at 10900 nM; in [2], 139000 nM.

With `CCCCCCCCCCCCCCCC(=O)OCC(C)(C)CC1=C(O)C(=O)c2ccccc2C1=O`, the figures for the half-maximal inhibitory concentration (IC50) in [1] (setting [10]) and in data set [2] were 30 nM and 4410 nM, respectively.

For the compound `CCC(C)CC(=O)OCC(C)(C)CC1=C(O)C(=O)c2ccccc2C1=O` (centres undefined), the IC50 in data set [1] (setting [10]) came out at 190 nM; in data set [2] it was 2300 nM.

Regarding `CCC(CC)C(=O)OCC(C)(C)CC1=C(O)C(=O)c2ccccc2C1=O`, the half-inhibitory concentration (IC50) is 16600 nM in data set [1] (setting [10]) and 104000 nM in [2].

Take `CCCCCCCCC(=O)OCC(C)(C)CC1=C(O)C(=O)c2ccccc2C1=O`: the IC50 was 500 nM in data set [1] (setting [10]) and 150000 nM in [2].

For the compound `CC[C@H](C)C(=O)OCC(C)(C)CC1=C(O)C(=O)c2ccccc2C1=O`, the results for the IC50 in data set [1] (setting [10]) and in [2] were 110 nM and 570 nM, respectively.

Take `CCCC(=O)OCCCC1=C(O)C(=O)c2ccccc2C1=O`: the IC50 entry in data set [1] is on record as “Not Active”.

Turning to `CCCC(=O)OCC(C)(C)CC1=C(O)C(=O)c2ccccc2C1=O`, the half-inhibitory concentration (IC50) in data set [1] (setting [10]) worked out at 910 nM; in data set [2] it was 73200 nM.

With `CC(C)C(=O)OCC(C)(C)CC1=C(O)C(=O)c2ccccc2C1=O`, the IC50 in [1] (setting [10]) was determined as 910 nM; in data set [2], 123000 nM.

With `CCCCCCCCCCCCCCCCCC(=O)OCC(C)(C)CC1=C(O)C(=O)c2ccccc2C1=O`, the values for the IC50 in [1] (setting [10]) and in data set [2] were 133 nM and 15500 nM, respectively.

As for `C[C@H]1[C@@H](O)O[C@@H]2O[C@@]3(C)CC[C@H]4[C@H](C)CC[C@@H]1[C@@]24OO3` [ARTENIMOL], in data set [1] (setting [10]), the IC50 amounted to 3.5 nM.

Regarding `C/C=C(C)/C=C/C=C/[C@H](OC)[C@@H](C)[C@@H](OC)[C@@H](C)CCc1oc2c(O)c(OC)cc(OC)c2c(=O)c1C` [STIGMATELLIN], the half-maximal inhibitory concentration (IC50) in [6] is 9.1 nM. The outcome in [8] was Active.

Take `CCCCCCCCCCC(=O)OCC(C)(C)CC1=C(O)C(=O)c2ccccc2C1=O`: the IC50 is 700 nM in data set [1] (setting [10]) and over 233000 nM in data set [2].

As to `CCCCCCCC(=O)OCC(C)(C)CC1=C(O)C(=O)c2ccccc2C1=O`, the IC50 in data set [1] (setting [10]) is 130 nM; in [2], over 259000 nM; in [3] it was 5.4 nM; in [4], 16 nM; in data set [5], 3000 nM; in data set [6] it was 840 nM. For the same compound, the selectivity ratio in data set [7] was over 1990. In addition, the outcome in data set [8] was Active.
